Results on 1 compound are retold here after ChEMBL document CHEMBL5053559, “Photoaffinity-Based Chemical Proteomics Reveals 7-Oxocallitrisic Acid Targets CPT1A to Trigger Lipogenesis Inhibition” (ACS Med Chem Lett, 2021).

Activity calls are given as the source filed them. The rule behind the calls is not given here.

Data set [1] deals with AML12. Put plainly: Cytotoxicity against mouse AML12 cells assessed as cell viability at 5 uM measured after 24 hrs by MTT assay. Type of data set: cell-based. The following applies: aml12, 24 h.
Data set [2] relates to AML12. As to the kind of experiment: Inhibition of oleic acid-induced lipid accumulation in mouse AML12 cells with Si-RNA-induced FADS3 knockdown. Type of data set: functional, cell-based.
The test system of data set [3] is AML12. Put plainly: Inhibition of oleic acid-induced lipid accumulation in mouse AML12 cells with Si-RNA-induced ACSL1 knockdown. Type of data set: functional, cell-based.
Data set [4] relates to AML12. As to the kind of experiment: Inhibition of oleic acid-induced lipid accumulation in mouse AML12 cells with siRNA-induced CPT1A knockdown at 40 uM measured after 24 hrs by Oil red O staining based microscopic assay. Type of data set: functional, cell-based. The essentials:
(§1)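 AML12 cells either transfected with siRNA against CPT1A or pretreated with 20 μM etomoxir, with negative-control comparison. Cells then loaded with oleic acid and exposed to compound at 40 μM for 24 h. Lipid read by Oil Red O staining with image quantification. Mean ± SEM, n = 3.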

The subject of data set [5] is AML12. As to the kind of experiment: Cytotoxicity against mouse AML12 cells assessed as cell viability at 20 uM measured after 24 hrs by MTT assay. Type of data set: cell-based. The note with it: aml12, 24 h.
Data set [6] has as its system AML12. As to the kind of experiment: Inhibition of oleic acid-induced lipid accumulation in mouse AML12 cells at 40 uM preincubated with oleic acid for 24 hrs followed by addition of compounds and measured after 24 hrs by Oil red O staining based microscopic assay. Type of data set: functional, cell-based. An outline of the steps: (§2)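 Normal mouse liver AML12 cells loaded with 0.15 mM oleic acid in BSA to induce lipid droplets, then given compound for 24 h. DMSO vehicle as control. Stained with Oil Red O and quantified by image analysis. Mean ± SEM, n = 3.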

The test system of data set [7] is AML12. Put plainly: Inhibition of oleic acid-induced lipid accumulation in mouse AML12 cells at 20 uM preincubated with oleic acid for 24 hrs followed by addition of compounds and measured after 24 hrs by Oil red O staining based microscopic assay. The format is functional, cell-based. The essentials:
as §2

Data set [8] has as its system AML12. Put plainly: Activation of CPT1A in mouse AML12 cells assessed as inhibition of oleic acid-induced lipid accumulation using L-carnitine and palmitoyl CoA as substrates pretreated with ETO for 6 hrs followed by addition of compound at 20 uM measured after 48 hrs by […] reagent based enzymatic assay. The format is cell-based. An outline of the steps:
(§3)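 Lysates of AML12 cells grown in medium with 0.15 mM oleic acid. Cells pretreated 6 h with ETO or with DMSO, then exposed to compound for 24 h (legend says 48 h). Lysis by sonication in 0.5 M Tris, 0.15 M KCl and protease inhibitors. Protein measured by Bradford. Activity expressed as nmol CoA-SH released per min per mg protein. Mean ± SEM, n = 3.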

The subject of data set [9] is AML12. Put plainly: Cytotoxicity against mouse AML12 cells assessed as cell viability at 40 uM measured after 24 hrs by MTT assay. Type of data set: cell-based. The following applies: aml12, 24 h.
Data set [10] deals with AML12. As to the kind of experiment: Activation of CPT1A in mouse AML12 cells assessed as inhibition of oleic acid-induced lipid accumulation using L-carnitine and palmitoyl CoA as substrates at 40 uM measured after 48 hrs by […] reagent based enzymatic assay relative to control. Type of data set: cell-based. The note with it: filed as activator. The essentials:
as §3

Data set [11] has as its system AML12. As to the kind of experiment: Activation of CPT1A in mouse AML12 cells assessed as inhibition of oleic acid-induced lipid accumulation using L-carnitine and palmitoyl CoA as substrates at 20 uM measured after 48 hrs by […] reagent based assay relative to control. Type of data set: cell-based. The following applies: filed as activator. The essentials: as §3

The test system of data set [12] is AML12. As to the kind of experiment: Inhibition of oleic acid-induced lipid accumulation in mouse AML12 cells with Si-RNA-induced ECHS1 knockdown. The format is functional, cell-based.
Data set [13] relates to AML12. As to the kind of experiment: Cytotoxicity against mouse AML12 cells assessed as cell viability at 10 uM measured after 24 hrs by MTT assay. The format is cell-based. The following applies: aml12, 24 h.
In data set [14] the test system is AML12. Put plainly: Activation of CPT1A in mouse AML12 cells assessed as inhibition of oleic acid-induced lipid accumulation using L-carnitine and palmitoyl CoA as substrates pretreated with ETO for 6 hrs followed by addition of compound at 40 uM measured after 48 hrs by […] reagent based enzymatic assay. Type of data set: cell-based. An outline of the steps: as §3

Data set [15] has as its system AML12. As to the kind of experiment: Inhibition of oleic acid-induced lipid accumulation in mouse AML12 cells assessed as increased expression of CPT1A preincubated with ETO at 40 uM measured after 24 hrs by Oil red O staining based microscopic assay. Type of data set: functional, cell-based. The essentials:
as §1

Turning to `CC(C)c1ccc2c(c1)C(=O)C[C@H]1[C@](C)(C(=O)O)CCC[C@]21C`, the Activity result in [1], in data set [5], in [9] and in data set [13] was “Non-Toxic” in each case. Further, the inhibition entry in data set [2], in data set [3], in [6], in data set [7] and in data set [12] was “Active” in each case. Moreover, the inhibition entry in data set [4] and in [15] was “inactive” throughout. Further, the outcome in data set [8] and in [14] was inactive. The fold change (FC) in [10] turned out to be 1.6; in [11], 1.5.
